This is an account of results in ChEMBL document CHEMBL5661979, “Pharmacological inhibition of BMK1 suppresses tumor growth through promyelocytic leukemia protein” (Cancer Cell, 2010).

In test [1] the target is T1, Serine/threonine-protein kinase Nek9 (Homo sapiens) (UniProt Q8TD19).
T1 sequence (whole entry): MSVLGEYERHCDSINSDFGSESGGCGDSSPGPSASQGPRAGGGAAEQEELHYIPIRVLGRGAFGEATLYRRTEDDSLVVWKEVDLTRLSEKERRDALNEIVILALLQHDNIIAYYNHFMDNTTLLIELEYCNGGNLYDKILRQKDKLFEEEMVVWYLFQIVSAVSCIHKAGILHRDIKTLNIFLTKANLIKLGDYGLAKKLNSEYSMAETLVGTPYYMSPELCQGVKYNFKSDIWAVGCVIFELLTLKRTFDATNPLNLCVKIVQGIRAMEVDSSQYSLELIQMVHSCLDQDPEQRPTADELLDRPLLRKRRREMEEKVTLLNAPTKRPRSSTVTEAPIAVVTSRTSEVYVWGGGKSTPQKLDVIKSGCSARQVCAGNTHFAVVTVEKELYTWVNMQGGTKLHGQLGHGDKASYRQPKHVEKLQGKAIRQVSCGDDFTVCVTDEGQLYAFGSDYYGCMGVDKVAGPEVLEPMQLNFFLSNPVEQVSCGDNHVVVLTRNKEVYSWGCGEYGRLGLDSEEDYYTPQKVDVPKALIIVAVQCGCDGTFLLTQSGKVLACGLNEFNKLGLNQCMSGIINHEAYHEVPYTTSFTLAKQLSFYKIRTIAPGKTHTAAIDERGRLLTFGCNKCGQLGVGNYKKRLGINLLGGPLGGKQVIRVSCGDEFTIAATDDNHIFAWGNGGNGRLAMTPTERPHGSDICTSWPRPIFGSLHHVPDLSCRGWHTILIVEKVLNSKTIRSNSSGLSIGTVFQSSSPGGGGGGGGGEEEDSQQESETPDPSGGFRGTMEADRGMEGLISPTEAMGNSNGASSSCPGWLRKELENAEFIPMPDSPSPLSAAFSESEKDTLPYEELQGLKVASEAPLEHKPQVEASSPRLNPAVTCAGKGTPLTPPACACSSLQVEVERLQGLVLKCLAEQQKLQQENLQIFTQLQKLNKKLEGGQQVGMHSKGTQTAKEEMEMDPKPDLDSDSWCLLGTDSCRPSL
The test can be described thus: Inhibition of NEK9 in human HeLa cells lysate at 50 uM pre incubated for 15 mins followed by ADP acyl phosphate probe addition and measured after 10 mins by LC-MS/MS analysis relative to control. Type of test: subcellular. Conditions: time 25.0 min.

A short description of test [2]: Inhibition of PCTAIRE2/ICK in human HeLa cells lysate at 50 uM pre incubated for 15 mins followed by ADP acyl phosphate probe addition and measured after 10 mins by LC-MS/MS analysis relative to control. The note with it: 25 min, condition cancer.
For test [3], the target named is T2, Serine/threonine-protein kinase tousled-like 1 (Homo sapiens) (UniProt Q9UKI8).
T2 sequence (whole entry): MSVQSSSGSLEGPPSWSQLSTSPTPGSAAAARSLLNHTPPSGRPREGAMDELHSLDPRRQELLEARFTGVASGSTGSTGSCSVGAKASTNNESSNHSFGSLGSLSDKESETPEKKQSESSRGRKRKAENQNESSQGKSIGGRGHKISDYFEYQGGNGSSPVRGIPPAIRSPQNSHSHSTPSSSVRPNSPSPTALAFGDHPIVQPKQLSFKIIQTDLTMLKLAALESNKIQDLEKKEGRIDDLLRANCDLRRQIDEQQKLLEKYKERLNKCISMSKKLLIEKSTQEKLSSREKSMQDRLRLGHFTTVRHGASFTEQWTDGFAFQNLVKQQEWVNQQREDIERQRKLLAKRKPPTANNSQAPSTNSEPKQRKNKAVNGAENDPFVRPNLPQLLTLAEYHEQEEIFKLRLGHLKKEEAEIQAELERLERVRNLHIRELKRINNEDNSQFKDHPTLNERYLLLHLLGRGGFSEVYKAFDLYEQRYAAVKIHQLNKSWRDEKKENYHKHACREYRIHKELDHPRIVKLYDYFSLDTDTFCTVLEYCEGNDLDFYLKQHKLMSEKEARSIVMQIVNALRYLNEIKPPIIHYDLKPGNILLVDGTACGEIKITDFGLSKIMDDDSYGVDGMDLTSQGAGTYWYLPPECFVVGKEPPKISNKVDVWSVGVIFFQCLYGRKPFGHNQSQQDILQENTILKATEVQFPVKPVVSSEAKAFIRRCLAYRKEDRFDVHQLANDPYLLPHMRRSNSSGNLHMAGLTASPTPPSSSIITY
In words: Inhibition of TLK1 in human HeLa cells lysate at 10 uM pre incubated for 15 mins followed by ADP acyl phosphate probe addition and measured after 10 mins by LC-MS/MS analysis relative to control. Type of test: subcellular. Conditions: time 25.0 min.

Test [4] can be described thus: Inhibition of MAP3K5/MAP3K6/MAP3K15 in human HeLa cells lysate at 50 uM pre incubated for 15 mins followed by ATP acyl phosphate probe addition and measured after 10 mins by LC-MS/MS analysis relative to control. The note with it: 25 min, condition cancer.
Test [5] concerns the target T3, Serine/threonine-protein kinase A-Raf (Homo sapiens) (UniProt P10398).
T3 sequence (whole entry): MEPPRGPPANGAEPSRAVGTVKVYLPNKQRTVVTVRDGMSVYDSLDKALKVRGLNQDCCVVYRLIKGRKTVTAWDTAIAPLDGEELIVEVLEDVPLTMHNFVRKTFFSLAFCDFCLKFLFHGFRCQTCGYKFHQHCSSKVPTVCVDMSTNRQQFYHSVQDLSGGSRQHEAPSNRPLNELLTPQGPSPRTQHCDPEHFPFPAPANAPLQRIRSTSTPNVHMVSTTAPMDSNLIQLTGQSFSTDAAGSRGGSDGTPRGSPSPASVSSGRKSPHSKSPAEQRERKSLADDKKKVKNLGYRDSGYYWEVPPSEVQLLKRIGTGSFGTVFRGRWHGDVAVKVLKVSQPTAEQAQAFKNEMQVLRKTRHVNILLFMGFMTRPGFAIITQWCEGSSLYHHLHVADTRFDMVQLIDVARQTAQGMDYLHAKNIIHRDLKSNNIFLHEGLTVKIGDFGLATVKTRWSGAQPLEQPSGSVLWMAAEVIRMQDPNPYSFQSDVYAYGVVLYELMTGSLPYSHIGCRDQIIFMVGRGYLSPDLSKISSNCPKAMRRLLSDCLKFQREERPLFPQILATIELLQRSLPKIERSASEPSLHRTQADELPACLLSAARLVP
The test can be described thus: Inhibition of ARAF in human HeLa cells lysate at 10 uM pre incubated for 15 mins followed by ATP acyl phosphate probe addition and measured after 10 mins by LC-MS/MS analysis relative to control. Format: subcellular. Conditions: time 25.0 min. Summed up:
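KiNativ-type profiling in HeLa lysate (5 mg/mL total protein). Lysate preincubated 15 min with inhibitor at 50, 10, 2, 0.8 or 0 μM, then ATP or ADP acylphosphate probe added (5 μM final) for 10 min. Reaction stopped with urea and analysed by targeted MS, using up to four fragment ions per kinase peptide-probe conjugate. % inhibition calculated against untreated lysate. Duplicate reactions.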

The target in test [6] is p38 delta/gamma (Homo sapiens) (UniProt O15264+P53778). In words: Inhibition of p38d/p38g in human HeLa cells lysate at 2 uM pre incubated for 15 mins followed by ATP acyl phosphate probe addition and measured after 10 mins by LC-MS/MS analysis relative to control. Type of test: subcellular. Conditions: time 25.0 min.

What is called inhibition is the percentage by which the read-out fell short of the control. The low end stands for little suppression, the high end for strong suppression. Regarding `CCOc1cc(N2CCC(O)CC2)ccc1Nc1ncc2c(n1)N(C)c1ccccc1C(=O)N2C`, the inhibition in test [1] worked out at 4.5%; in test [3], 4.5%; in test [5], 11.2%; in test [6], 100%. Besides, the inhibition at 50 µM in test [2] is 4.1%; in test [4], 2.5%.
